How the values were obtained:
Aminopeptidase N = biological target: T1, Aminopeptidase N (Sus scrofa, UniProt P15145); assay: Inhibition of pig kidney microsomal aminopeptidase N
T1 sequence (P15145 whole entry): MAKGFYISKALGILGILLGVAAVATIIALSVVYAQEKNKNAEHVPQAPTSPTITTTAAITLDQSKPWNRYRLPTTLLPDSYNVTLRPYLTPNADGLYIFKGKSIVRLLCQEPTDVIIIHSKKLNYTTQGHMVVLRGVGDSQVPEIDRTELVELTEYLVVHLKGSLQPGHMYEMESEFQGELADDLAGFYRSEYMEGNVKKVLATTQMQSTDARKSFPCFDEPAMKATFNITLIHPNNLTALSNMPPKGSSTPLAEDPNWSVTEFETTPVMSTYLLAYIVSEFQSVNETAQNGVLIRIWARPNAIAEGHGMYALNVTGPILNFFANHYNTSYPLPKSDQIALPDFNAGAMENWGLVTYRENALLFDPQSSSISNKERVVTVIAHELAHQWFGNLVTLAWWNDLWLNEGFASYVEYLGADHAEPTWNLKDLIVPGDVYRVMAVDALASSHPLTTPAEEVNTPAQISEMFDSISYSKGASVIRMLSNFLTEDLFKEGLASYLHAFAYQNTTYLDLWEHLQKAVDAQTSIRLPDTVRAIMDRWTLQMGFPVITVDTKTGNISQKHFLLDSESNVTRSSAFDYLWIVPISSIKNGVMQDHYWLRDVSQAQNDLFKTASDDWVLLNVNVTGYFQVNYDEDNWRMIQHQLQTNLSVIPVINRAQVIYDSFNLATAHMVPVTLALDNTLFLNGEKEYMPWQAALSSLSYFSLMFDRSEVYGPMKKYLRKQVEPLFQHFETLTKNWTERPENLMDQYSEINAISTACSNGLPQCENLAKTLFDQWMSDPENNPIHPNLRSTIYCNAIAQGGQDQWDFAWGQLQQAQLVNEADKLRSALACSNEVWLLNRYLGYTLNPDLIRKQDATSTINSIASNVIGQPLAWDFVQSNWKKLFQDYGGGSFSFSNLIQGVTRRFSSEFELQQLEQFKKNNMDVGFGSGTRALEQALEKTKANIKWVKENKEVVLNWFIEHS

Plasmodium falciparum [1] = assay: Inhibition of alanyl aminopeptidase activity in Plasmodium falciparum 3D7 at 0.1 uM using Ala-AMC as a substrate by spectrophotometer
How it was run: (§1)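 Cytosolic extract came from free parasites released from infected erythrocytes, then three freeze-thaw cycles and centrifugation at 12,000 x g, 4°C, 20 min. Extract (25 µg/ml final) was preincubated with 0.1 or 10 µM inhibitor in 50 mM Tris-Cl pH 8.0, with or without 1 mM CoCl2, for 15 min at 37°C. Leu-AMC or Ala-AMC (10 µM final) was added. AMC release was read over 30 min (ex 370/em 440 nm).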

[2] = biological target: T2, Leucine aminopeptidase (Plasmodium falciparum 3D7) (UniProt Q8IL11); assay: Inhibition of leucyl aminopeptidase activity in Plasmodium falciparum 3D7 at 10 uM using Leu-AMC as a substrate by spectrophotometer in presence of 1 mM CoCl2
T2 sequence (whole entry): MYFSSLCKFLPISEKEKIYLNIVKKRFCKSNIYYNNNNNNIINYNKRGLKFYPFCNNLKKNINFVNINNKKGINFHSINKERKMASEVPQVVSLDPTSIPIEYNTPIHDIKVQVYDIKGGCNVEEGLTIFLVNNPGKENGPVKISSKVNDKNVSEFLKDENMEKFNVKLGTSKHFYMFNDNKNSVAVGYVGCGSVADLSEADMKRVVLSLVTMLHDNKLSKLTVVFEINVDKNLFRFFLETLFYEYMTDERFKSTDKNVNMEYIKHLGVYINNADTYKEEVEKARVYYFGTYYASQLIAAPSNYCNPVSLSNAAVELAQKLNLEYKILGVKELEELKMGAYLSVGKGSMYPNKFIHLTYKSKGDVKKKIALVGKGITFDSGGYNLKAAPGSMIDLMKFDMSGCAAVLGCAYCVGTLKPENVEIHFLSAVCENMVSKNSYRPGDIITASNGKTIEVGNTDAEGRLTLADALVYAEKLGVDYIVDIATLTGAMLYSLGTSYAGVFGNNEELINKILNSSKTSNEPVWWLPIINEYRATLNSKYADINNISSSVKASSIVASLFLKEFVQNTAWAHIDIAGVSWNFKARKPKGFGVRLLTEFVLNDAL

Plasmodium falciparum [3] = assay: Antimalarial activity against Plasmodium falciparum 3D7 infected in O-positive human erythrocytes after 72 hrs; assay type: functional, organism-based; conditions: 3D7, 72 h
How it was run: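 Asynchronous asexual blood-stage P. falciparum 3D7 were cultured in O+ erythrocytes and exposed to compounds for 72 h. Growth was read by the spectrophotometric parasite lactate dehydrogenase absorbance assay. IC50 values were determined graphically from dose-response curves.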

[4] = biological target: T2, Leucine aminopeptidase (Plasmodium falciparum 3D7); assay: Inhibition of leucyl aminopeptidase activity in Plasmodium falciparum 3D7 harboring tPfAP-M17 gene at 0.1 uM using Leu-AMC as a substrate by spectrophotometer in presence of 1 mM CoCl2
[5] = biological target: T2, Leucine aminopeptidase (Plasmodium falciparum 3D7); assay: Inhibition of leucyl aminopeptidase activity in Plasmodium falciparum 3D7 at 0.1 uM using Leu-AMC as a substrate by spectrophotometer; how it was run: as §1
[6] = Inhibition of porcine kidney leucyl aminopeptidase; design: species or system Sus scrofa
[7] = biological target: T2, Leucine aminopeptidase (Plasmodium falciparum 3D7); assay: Inhibition of leucyl aminopeptidase activity in Plasmodium falciparum 3D7 at 10 uM using Leu-AMC as a substrate by spectrophotometer; how it was run: as §1
[8] = biological target: T2, Leucine aminopeptidase (Plasmodium falciparum 3D7); assay: Inhibition of leucyl aminopeptidase activity in Plasmodium falciparum 3D7 at 0.1 uM using Leu-AMC as a substrate by spectrophotometer in presence of 1 mM CoCl2
Plasmodium falciparum [9] = assay: Inhibition of alanyl aminopeptidase activity in Plasmodium falciparum 3D7 at 10 uM using Ala-AMC as a substrate by spectrophotometer; how it was run: as §1

Row | Compound | Ki (Aminopeptidase N) [µM] | inhibition at 0.1 µM (Plasmodium falciparum [1]) [%] | inhibition [2] [%] | IC50 (Plasmodium falciparum [3]) [µM] | inhibition [4] [%] | inhibition [5] [%] | Ki [6] [µM] | inhibition [7] [%] | inhibition [8] [%] | inhibition at 10 µM (Plasmodium falciparum [9]) [%]
1 | NC(CCCC1CCCCC1)P(=O)(O)O (racemic) | 41.6 | 15 | 91 | 14 | 34 | 17 | 9.57 | 95 | 51 | 95
2 | NC(CCC1CCCCC1)P(=O)(O)O (racemic) | 37.1 | 13 | 91 | 15 | 67 | 17 | 0.21 | 94 | 43 | 94
3 | NC(CCCCc1ccccc1)P(=O)(O)O (racemic) | 3.69 | 28 | 92 | 22 | 61 | 28 | 0.33 | 97 | 25 | 97
